Arr AP2 block: inhibitors of beta-arrestin/AP2 binding, primary screen, biochemical, GPCR trafficking, flow cytometry. actives 0.31% (n = 340,000). FITC-arrestin peptide / GST-AP2 beads; AP2 beta2 appendage carries R879A mutation. inhibition, % at 10 µM. AID 504490, 2011;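 active means inhibition above a set limit, near 3 SD of compounds lacking own fluorescence, cut at about 54% in these data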;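 further: plate controls were DMSO wells for no effect and 5 µM unlabelled arrestin peptide for full effect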
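test system = AP2 appendage R879A on GSH beads | buffer or medium = PBS plus Tween 20 (0.05%) and BSA (0.1%) | incubation = 12 min plus 1 h, RT | detection = bead flow cytometry, FITC channel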
GRK2 aptamer HTS: compounds blocking aptamer binding on GRK2 – biochemical, human GRK2, bead flow cytometry, HTS, primary screen; FAM-aptamer displacement from GRK2; inhibition of aptamer binding, % at 10 µM; actives 0.59% (n = 330,000); AID 488847, 2010;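 active means inhibition of aptamer binding above 40%, roughly 3 SD of noise, on plates passing a quality check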;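 further: median bead fluorescence of bound FAM aptamer so fluorescent compounds give negative values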
NTR1 agonist: agonists of human NTR1, primary screen, imaging, U2OS cells, beta-arrestin-GFP, high content; Neurotensin receptor type 1 (Homo sapiens), P30989; NTR1-U2OS beta-arrestin-GFP spot imaging, agonist mode; activation, % at 20 µM; actives 0.17% (n = 330,000); AID 493036, 2011;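 active means activation at or above 40% of the spot to cytoplasm intensity ratio, with at least 20 cells analyzed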;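 further: 0% = DMSO without peptide and 100% = 100 nM NTR1 peptide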
TAG inh: inhibitors of triacylglycerol accumulation, primary screen, cell-based, uHTS, fluorescence, H9c2 | AID 651582, 2012 | inhibition, % at 12.5 µM | H9c2 cells, Nile Red lipid (TAG) fluorescence; cells loaded with 200 µM oleic acid | actives 0.66% (n = 230,000);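 active means pattern-corrected inhibition of lipid staining of at least 50% with the nuclear-stain viability signal not falling by more than 50%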;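 further: 0% = DMSO wells and 100% = triacsin C control wells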
B2AR ag: beta2AR agonists driving receptor internalization, primary screen, cell-based, FAP fluorogen, flow cytometry. Beta-2 adrenergic receptor (Homo sapiens), P07550. Am2.2-beta2AR cells. response, % (test concentration not listed). actives 0.43% (n = 340,000). AID 504454, 2011;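 active means response above a set limit, near 3 SD of response in nonfluorescent compounds, cut at about 42% in these data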
Target sequence (P07550 whole entry, looked up): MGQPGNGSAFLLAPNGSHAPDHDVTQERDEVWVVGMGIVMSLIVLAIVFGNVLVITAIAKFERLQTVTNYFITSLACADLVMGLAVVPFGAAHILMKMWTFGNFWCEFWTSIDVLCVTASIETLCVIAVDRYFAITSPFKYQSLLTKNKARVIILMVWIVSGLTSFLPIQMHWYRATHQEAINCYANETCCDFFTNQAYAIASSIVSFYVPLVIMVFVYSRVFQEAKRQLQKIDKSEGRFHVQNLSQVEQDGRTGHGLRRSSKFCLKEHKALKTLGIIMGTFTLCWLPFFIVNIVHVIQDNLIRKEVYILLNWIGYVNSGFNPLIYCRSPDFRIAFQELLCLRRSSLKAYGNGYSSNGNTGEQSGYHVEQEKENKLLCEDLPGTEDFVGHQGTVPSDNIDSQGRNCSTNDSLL
Hep lipid drop: inhibitors of hepatocyte lipid droplet formation, primary screen, imaging, high-throughput imaging, BODIPY stain. actives 0.4% (n = 240,000). inhibition, % at 6.5 µM. AML12 mouse hepatocytes, oleate lipid droplets;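 active means lipid droplet intensity inhibited by at least 50%, with more than 500 cells counted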
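Material – mouse AML12 hepatocyte cell line, fixed after treatment · Compound dosing – one dose, 6.5 µM compound · Times – compound with oleate, overnight · Measured by – Image-based BODIPY and DAPI two-channel analysis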
Starred values were filed as active, the others as inactive. A selection: hits, their analogues and other compounds. The true share with any hit is near 2%.

`O=C(Nc1c2ccccc2nc2ccccc12)C(Cl)(Cl)Cl` gave Arr AP2 block 12.7, GRK2 aptamer HTS 3.0, NTR1 agonist 2.2, TAG inh 66.1* and B2AR ag 36.9.
`CCN1CCC(O)(/C=C/c2ccc(C(C)C)cc2)C(C(=O)/C=C/c2ccc(C(C)C)cc2)C1` (configuration not stated) gave Arr AP2 block 32.4, TAG inh 66.2* and B2AR ag 39.0.
`CC1CCCC(C)N1C(=C(Cl)Cl)C(=C1SCCS1)[N+](=O)[O-]` (configuration not stated) gave Arr AP2 block 15.6, GRK2 aptamer HTS 1.0, NTR1 agonist 4.8, TAG inh 9.3, B2AR ag 13.1 and Hep lipid drop -3.3.
Screening CCC(=O)c1cn(CC(=O)Nc2ccc(C)cc2C)c2ccccc12 returned Arr AP2 block -5.4, GRK2 aptamer HTS 0.0, NTR1 agonist 1.0, B2AR ag 2.4 and Hep lipid drop 33.4.
COc1ccc2[nH]c3c4c(ccc3c2c1)C(=O)C=CC4=O was read as Arr AP2 block 50.9, NTR1 agonist 18.8, B2AR ag 61.4* and Hep lipid drop 1.8.
O=C1C=CC(=O)c2c(O)c(CO)c(CO)c(O)c21 was read as Arr AP2 block 57.8*, TAG inh 34.6 and B2AR ag 2.3.
`COc1ccc(OC)c(NC(=O)COC(=O)CCc2nc3ccccc3c(=O)[nH]2)c1` gave Arr AP2 block -4.8, GRK2 aptamer HTS 1.0, NTR1 agonist -0.2, TAG inh -17.4 and B2AR ag -5.0.
For Cc1nc2nc(C)n(CCN3CCOCC3)c(=O)c2c(-c2cccc([N+](=O)[O-])c2)c1C(=O)CCCCCCCCCCN1CCC(c2ccccc2)(c2ccccc2)CC1 the results were Arr AP2 block -11.8, TAG inh 126.9* and B2AR ag 33.0.
Screening O=C(Nc1ccc2oc(=O)ccc2c1)c1ccc(-c2cccc(Cl)c2)o1 returned Arr AP2 block 1.6, GRK2 aptamer HTS 3.0, NTR1 agonist 7.9, TAG inh 7.3, B2AR ag 45.1* and Hep lipid drop -3.6.
`CCN(CC)c1ccc(/C=N/NC(=S)NCc2ccccc2)c(O)c1` gave Arr AP2 block 20.6, GRK2 aptamer HTS 42.0*, NTR1 agonist 4.9, TAG inh 0.1, B2AR ag 7.3 and Hep lipid drop 25.1.
For O=[N+]([O-])c1ccc(Sc2cccc[n+]2[O-])c2nonc12 the results were Arr AP2 block 49.7, TAG inh 101.7*, B2AR ag 8.0 and Hep lipid drop -200.1.
`Cc1noc(C)c1COc1ccc(C(=O)Nc2ncccc2O)cc1` gave Arr AP2 block 21.4, GRK2 aptamer HTS 2.0, NTR1 agonist -0.7, TAG inh -0.8 and B2AR ag -3.0.
Screening CC(=O)Oc1ccccc1C(=O)C=Cc1cccc([N+](=O)[O-])c1 returned Arr AP2 block 5.5, TAG inh -0.9 and B2AR ag 65.4*.
For COc1ccc(C)c2sc(N(CCCN(C)C)C(=O)c3ccc(S(=O)(=O)N4CCc5ccccc5C4)cc3)nc12 the results were Arr AP2 block -9.7, GRK2 aptamer HTS 0.0, TAG inh 133.6 and B2AR ag 51.5*.
For COc1cccc(CNc2nc3cc(-c4cnn(Cc5ccccc5)c4)sc3c(=O)n2C)c1 the results were TAG inh 12.5.
For COc1ccc(OC)c(-c2csc(NC(=O)COC(=O)c3ccc(NC(=O)CC#N)cc3)n2)c1 the results were Arr AP2 block 3.2, GRK2 aptamer HTS 0.0, NTR1 agonist 0.3, TAG inh 8.0 and B2AR ag 42.4*.
`CCOc1ccc(Nc2cc(C)c3ccccc3n2)cc1` gave Arr AP2 block -1.8, GRK2 aptamer HTS 0.0, NTR1 agonist 21.6, B2AR ag 5.2 and Hep lipid drop -1.2.
